High-throughput results deposited in PubChem by several laboratories.
Vif inh: HIV Vif inhibition; 340,000 compounds, 0.35% hits; AID 602346; inhibition, % at 7.49 µM; HEK293T cells, Vif self-association by quenched fluorescence, imaging, 24 h; in the data active = inhibition above about 50%, passing the limit was not always enough
PKA-R1A activ: activators of PKA-R1A complex. P00514+P68181. PKA-R1A dissociation, Cy5-IP20 fluorescence polarization; scaled: DMSO 0%, 113 µM cGMP 100%. activation, % at 11.4 µM. 340,000 compounds, 0.083% hits. AID 504707;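 active = percent activation above the mean of all tested compounds plus 3 SD, cut at about 19% in these data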;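 also: higher means more PKAc released from R1A so a rise in polarization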
PKA-R2B act: activators of human PKA-R2B complex. PKA-R2B holoenzyme dissociation, Cy5-IP20 fluorescence polarization; R2B truncated from residue 108, S112A mutant; 0% DMSO only, 100% 113 µM cGMP. 340,000 compounds, 0.079% hits. activation, % at 11.4 µM;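 active = activation above a cutoff set at the mean over all compounds plus 3 SD, cut at about 18% in these data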;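 also: higher means more holoenzyme dissociation and a rise in polarization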
SR-BI uptake up: SR-BI HDL lipid transfer activation; CHO ldlA[mSR-BI] cells, DiI-HDL uptake fluorescence, 3 h; 100 = double the neutral-control signal; activation, % at 12.5 µM; 320,000 compounds, 0.096% hits;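 active = mean replicate activation of at least 60% and every replicate at or above 60%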
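Test system: SR-BI-overexpressing, LDLR-lacking CHO cells; Also added: labelled HDL, 10 µg/mL; Measured by: bottom-read cell fluorescence after medium removal, ex 550/em 595 nm; Timing: 3 h uptake period with compound, 37 °C; Buffer or medium: F12, 0.5% BSA, 25 mM HEPES; Doses: single compound concentration, delivered by pin transfer.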
SR-BI HDL uptake: blocks mouse SR-BI lipid uptake from DiI-HDL. ldlA[mSR-BI] CHO cells, DiI-HDL uptake fluorescence, 3 h. inhibition, % at 12.5 µM. 320,000 compounds, 0.96% hits. Q61009;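 active = mean replicate inhibition of at least 70% and a set share of replicates each scoring 70 or more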
Target sequence (Q61009 whole entry, looked up): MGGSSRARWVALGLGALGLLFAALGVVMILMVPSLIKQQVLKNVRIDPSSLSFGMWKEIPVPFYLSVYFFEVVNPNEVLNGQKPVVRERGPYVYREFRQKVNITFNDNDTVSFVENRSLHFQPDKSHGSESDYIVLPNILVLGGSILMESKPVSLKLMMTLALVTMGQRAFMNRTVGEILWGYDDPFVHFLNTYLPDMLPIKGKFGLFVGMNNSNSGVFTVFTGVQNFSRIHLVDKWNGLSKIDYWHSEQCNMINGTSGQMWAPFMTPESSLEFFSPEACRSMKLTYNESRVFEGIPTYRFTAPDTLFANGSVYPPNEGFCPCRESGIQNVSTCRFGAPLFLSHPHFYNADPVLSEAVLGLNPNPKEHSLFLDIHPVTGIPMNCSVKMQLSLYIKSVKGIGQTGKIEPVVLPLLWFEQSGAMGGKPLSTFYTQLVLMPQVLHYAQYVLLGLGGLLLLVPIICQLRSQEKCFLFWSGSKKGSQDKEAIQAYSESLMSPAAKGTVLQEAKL
Of the large screens only hits and unclear results are named; the others gave an inactive call. A selection: hits, their analogues and other compounds. The true share with any hit is near 1.4%.

CCOc1ccc(N(CC(=O)Nc2ccc(C)c(Cl)c2)S(C)(=O)=O)cc1	none
Cc1ccc(C)c(NCCCCC(=O)O)c1	none (no result: PKA-R1A activ, PKA-R2B act, SR-BI uptake up, SR-BI HDL uptake)
CCn1c2ccccc2c2cc(NC(=O)c3cccc([N+](=O)[O-])c3)ccc21	SR-BI HDL uptake 80
CC1=C(C(=O)N(C)C)CC(CC(=O)NCCCN(C)C)C(=O)N1CCC1=CCCCC1 (centres undefined)	none (no result: SR-BI uptake up, SR-BI HDL uptake)
O=c1cc(-c2ccccc2)oc2ccccc12	none
COc1ccc(-c2csc(Nc3ccc(S(N)(=O)=O)cc3)n2)cc1	SR-BI uptake up 108
O=C(O)c1ccc(N2C(=O)Nc3ccccc3N2O)cc1	none
CCOc1ccccc1C(=O)NCC(=O)OCCCOC(=O)CNC(=O)c1ccccc1OCC	SR-BI HDL uptake 84
CCOC(=O)/C=C/C(=O)Nc1ccc(S(=O)(=O)Nc2nccs2)cc1	SR-BI HDL uptake 73
CC(=O)c1ccc(NC(=O)CN2C(=O)/C(=C/C=C/c3ccccc3)SC2=S)cc1	SR-BI HDL uptake 72
COCCCNc1nc(-c2ccc(Cl)cc2)nc2ccccc12	SR-BI HDL uptake 86
COc1cccc(C(NC(C)=O)c2nc(-c3ccc(F)cc3OC)cs2)c1 (centres undefined)	none (no result: PKA-R1A activ, PKA-R2B act, SR-BI uptake up, SR-BI HDL uptake)
Cc1cc(F)ccc1C(O)c1ncc(-c2ccccc2C(F)(F)F)[nH]1 (centres undefined)	none (no result: PKA-R1A activ, PKA-R2B act, SR-BI uptake up, SR-BI HDL uptake)
CCOC(=O)Cc1csc(NC(=O)c2sc3nc4ccc(C)cc4cc3c2N)n1	none
Cc1cc(F)ccc1NC(=O)CCc1c(C)nn(-c2ccc(N3CCCCC3)nn2)c1C	SR-BI HDL uptake 82
O=C(Nc1ccc(N2CCCC2)cc1)c1cc2ccccc2o1	SR-BI HDL uptake 72
O=C(O)c1cccc(NC(=S)NC(=O)c2cccc(OCc3ccccc3)c2)c1	SR-BI uptake up 68
CN(CCOC(=O)c1cccc(F)c1)Cc1ccccc1	none
COc1ccc(C(C)(O)c2nc(-c3ccc4c(c3)OCO4)cs2)cc1 (centres undefined)	none (no result: PKA-R1A activ, PKA-R2B act, SR-BI uptake up, SR-BI HDL uptake)
COc1ccc(OC)c(NC(=O)c2nc(-c3ccccc3)oc2C)c1	Vif inh 114
CC(=O)c1ccc(OCC(O)CN2CCN(S(=O)(=O)c3c(C)c(C)cc(C)c3C)CC2)cc1 (centres undefined)	SR-BI HDL uptake 86
N=C1/C(=C/c2cccn2CCOc2ccccc2)C(=O)N=C2SC=C(c3ccccc3)N12	SR-BI HDL uptake 75
CCC1(C2C=COC=C2)NC(=O)NC1=O (centres undefined)	none (no result: PKA-R1A activ, PKA-R2B act, SR-BI uptake up, SR-BI HDL uptake)
COc1cc(CNCCc2ccccc2)ccc1OCC(N)=O	SR-BI uptake up 64
COc1c(O)c(O)c2oc(-c3ccccc3)cc(=O)c2c1OC	none
COc1ccc(/C(C)=N/NC(=O)c2nnn(-c3nonc3N)c2-c2cccs2)cc1OC	none
COc1ccc2c(=O)c3c(=O)n(Cc4ccco4)c(-c4cc(OC)c(OC)c(OC)c4)nc3oc2c1	SR-BI HDL uptake 74
CCCOC(=O)c1c(NC(=O)/C=C/c2cnn(C)c2C)sc(C(=O)OC)c1C	none
Cc1cccc2sc(NC(=O)c3ccc(Cl)s3)nc12	SR-BI HDL uptake 76
CCOC(=O)Cc1cnc(NC(=O)CSc2nc(N)cc(N)n2)s1	none
Cc1ccc(S(=O)(=O)N2CCN(C(=O)COC(=O)/C=C/c3ccc([N+](=O)[O-])cc3)CC2)c(C)c1	none
CCOCCc1c(O)nc(SCC(=O)N2CCOCC2)[nH]c1=O	none (no result: SR-BI uptake up, SR-BI HDL uptake)
C/C(=N\NC(=O)c1csc(C)c1C)c1ccc(Cl)s1	none
Fc1ccc(N2CCN(c3ncnc4c3nnn4Cc3ccccc3Cl)CC2)cc1	none (no result: Vif inh)
COc1ccc(NC(=O)C2CCN(S(=O)(=O)c3ccccc3)CC2)cc1	none
COc1ccc(C)cc1NC(=O)CCc1c(C)nn(-c2ccc(N3CCCCC3)nn2)c1C	SR-BI HDL uptake 71
COc1ccccc1C(=O)Nc1cc(Cl)ccc1O	none
